Legend:
[1] = species on record: Rattus norvegicus; test: Stimulation of phosphoinositide (PI) metabolism in rat cortex at 100 uM; type: functional
How it was run: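 Rat cerebral cortex slices cross-chopped at 300 μm, preincubated in oxygenated Krebs-Henseleit buffer at 37 °C. Labeled 30 min with 0.3 mM [3H]inositol and 10 mM LiCl, then 45 min with agonist at 100 μM, or buffer for basal. Stopped with CHCl3/MeOH. Total [3H]inositol phosphates isolated on anion-exchange cartridges and counted. Given as % above basal; mean ± SEM, three independent experiments.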

[2] = target: T1, Muscarinic acetylcholine receptor M1 (Rattus norvegicus, UniProt P08482); test: (§1) Affinity for muscarinic receptor M1 in rat brain was measured by inhibition of [3H](R)-quinuclidinyl benzilate (QNB) binding; type: tissue-based
T1 sequence (P08482 whole entry): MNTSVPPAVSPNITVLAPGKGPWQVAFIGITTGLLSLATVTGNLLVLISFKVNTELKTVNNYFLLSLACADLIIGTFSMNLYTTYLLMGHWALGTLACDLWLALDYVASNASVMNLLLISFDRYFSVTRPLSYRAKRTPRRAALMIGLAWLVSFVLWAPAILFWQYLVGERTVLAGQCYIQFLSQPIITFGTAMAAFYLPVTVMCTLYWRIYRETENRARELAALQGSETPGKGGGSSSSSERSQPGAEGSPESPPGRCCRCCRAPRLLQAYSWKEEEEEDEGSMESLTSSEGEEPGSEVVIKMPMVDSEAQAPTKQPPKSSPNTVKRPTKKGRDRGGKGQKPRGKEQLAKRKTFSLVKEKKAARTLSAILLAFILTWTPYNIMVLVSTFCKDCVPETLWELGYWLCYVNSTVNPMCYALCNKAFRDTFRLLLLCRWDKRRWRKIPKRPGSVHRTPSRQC
How it was run: (§2)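 Competition against 50 pM [3H]-(R)-QNB in rat brain membrane suspension, about 10 pM receptors (4 mg/mL protein), 40 mM Na/K phosphate pH 7.4, varying compound concentrations. Incubation 2.0 h at room temperature, then glass fiber filtration and two cold buffer washes. Nonspecific binding with 1000-fold excess atropine. IC50 from Hill plots; mean ± SEM, three independent experiments in triplicate.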

[3] = target: Muscarinic acetylcholine receptor; test: Affinity for muscarinic receptor in rat brain was measured by inhibition of [3H](R)-quinuclidinyl benzilate (QNB) binding; type: tissue-based
[4] = target: Muscarinic acetylcholine receptor; test: as §1; type: tissue-based; how it was run: as §2

IC50 [2]	IC50 [3]	IC50 [4]	Structure (SMILES)	PI metabolism [1]
120 µM	–	–	COC(=O)C1CCN=C(N)C1.Cl (stereo unspecified)	9%
–	8.2 µM	–	CCOC(=O)C1CN=C(N)NC1.Cl (stereo unspecified)	28%
250 µM	–	–	COC(=O)C1CCCC(N)=N1.Cl (stereo unspecified)	8.1%
–	22 µM	–	COC(=O)C1CN=C(N)NC1.Cl (stereo unspecified)	81%
–	1.7 µM	–	CCCOC(=O)C1CCC(N)=NC1.Cl (stereo unspecified)	51%
–	–	4300 µM	COC(=O)C1CCN=C(N)N1.Cl (stereo unspecified)	–
–	2.3 µM	–	C#CCOC(=O)C1CCC(N)=NC1.Cl (stereo unspecified)	120%
–	10 µM	–	COC(=O)C1CCC(N)=NC1.Cl (stereo unspecified)	260%
–	4.3 µM	–	CCOC(=O)C1CCC(N)=NC1.Cl (stereo unspecified)	31%
320 µM	–	–	COC(=O)C1CCCN=C1N.Cl (stereo unspecified)	-5.5%

More lines, now with the values behind:

Structure (SMILES)	IC50 [2]	IC50 [3]	IC50 [4]	PI metabolism [1]
CCCOC(=O)C1CN=CNC1.Cl (stereo unspecified)	–	–	–	7.1%
CCCOC(=O)C1CN=C(N)NC1.Cl (stereo unspecified)	–	4.8 µM	–	4.3%
C[N+](C)(C)CCOC(N)=O.[Cl-] [CARBACHOL]	–	–	–	470%
CC(C)OC(=O)C1CN=C(N)NC1.Cl (stereo unspecified)	–	29 µM	–	23%
COC(=O)C1CN=CNC1.Cl (stereo unspecified)	–	–	–	110%
C#CCOC(=O)C1CN=CNC1.Cl (stereo unspecified)	–	–	–	230%
CC(C)OC(=O)C1CN=CNC1.Cl (stereo unspecified)	–	–	–	7.2%
CCOC(=O)C1CN=CNC1.Cl (stereo unspecified)	–	–	–	150%
C#CCOC(=O)C1CN=C(N)NC1.Cl (stereo unspecified)	–	31 µM	–	150%

— ChEMBL document CHEMBL1127441, “Design, synthesis, and neurochemical evaluation of 2-amino-5-(alkoxycarbonyl)-3,4,5,6-tetrahydropyridines and 2-amino-5-(alkoxycarbonyl)-1,4,5,6-tetrahydropyrimidines as M1 muscarinic receptor agonists” (J Med Chem, 1994)
